Measured values published in ChEMBL document CHEMBL1138564, “Microwave-induced synthesis and anti-microbial activities of 7,10,11,12-tetrahydrobenzo[c]acridin-8(9H)-one derivatives” (2009).
Converted amounts (≈) assume the structure as drawn. The source made the active and inactive calls. No cut-off for these calls is given here.

Tests used:
Assay type in all cases: functional
Escherichia coli [1] = assay: Antimicrobial activity against Escherichia coli NCIM 2065 at 1000 ug/disk after 24 hrs by disk diffusion method; conditions: NCIM 2065, 24 h, read-out: DIZ
How it was run: (§1)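 Disc diffusion on Mueller–Hinton agar. 100 µl of bacterial suspension at 10⁸ CFU/ml is spread on the plate. Discs carry test compounds at two loadings, dissolved in DMSO; DMSO alone serves as negative control. Ofloxacin disc is the positive reference. Plates are incubated at 37 °C for 24 h, and the inhibition zone diameter is measured.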

Escherichia coli [2] = assay: Antimicrobial activity against Escherichia coli NCIM 2065 at 500 ug/disk after 24 hrs by disk diffusion method; how it was run: as §1
Bacillus subtilis [3] = assay: Antimicrobial activity against Bacillus subtilis NCIM 2063 at 500 ug/disk after 24 hrs by disk diffusion method; conditions: NCIM 2063, 24 h, read-out: DIZ; how it was run: as §1
Bacillus subtilis [4] = assay: Antimicrobial activity against Bacillus subtilis NCIM 2063 at 1000 ug/disk after 24 hrs by disk diffusion method; conditions: NCIM 2063, 24 h, read-out: DIZ; how it was run: as §1
Bacillus cereus = assay: Antimicrobial activity against Bacillus cereus NCIM 2155 at 1000 ug/disk after 24 hrs by disk diffusion method; how it was run: as §1
Aliivibrio fischeri [5] = assay: Antimicrobial activity against Vibrio fischeri NCIM 2154 at 500 ug/disk after 24 hrs by disk diffusion method
How it was run: (§2)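 Disc diffusion. 100 µl of bacterial suspension at 10⁸ CFU/ml was spread on Mueller–Hinton agar. Discs loaded with test compound dissolved in DMSO were placed on the lawn, with a DMSO-only disc as negative control. Plates were incubated at 37 °C for 24 h, and the inhibition zone diameter was measured.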

[6] = tested on: Rhodococcus corynebacterioides; assay: Antimicrobial activity against Corynebacterium rubrum NCIM 2252 at 500 ug/disk after 24 hrs by disk diffusion method; conditions: Rhodococcoides corynebacterioides; how it was run: as §1
Salmonella typhimurium = assay: Antimicrobial activity against Salmonella Typhimurium NCIM 2501 at 1000 ug/disk after 24 hrs by disk diffusion method; conditions: Salmonella enterica subsp. enterica serovar Typhimurium; how it was run: as §2
[7] = tested on: Rhodococcus corynebacterioides; assay: Antimicrobial activity against Corynebacterium rubrum NCIM 2252 at 1000 ug/disk after 24 hrs by disk diffusion method; conditions: Rhodococcoides corynebacterioides; how it was run: as §1
Staphylococcus = assay: Antimicrobial activity against Staphylococcus albus NCIM 2178 at 500 ug/disk after 24 hrs by disk diffusion method; how it was run: as §2
Proteus vulgaris [8] = assay: Antimicrobial activity against Proteus vulgaris NCIM 2027 at 500 ug/disk after 24 hrs by disk diffusion method; how it was run: as §1
Proteus vulgaris [9] = assay: Antimicrobial activity against Proteus vulgaris NCIM 2027 at 1000 ug/disk after 24 hrs by disk diffusion method; how it was run: as §1
Aspergillus flavus [10] = assay: Antimicrobial activity against Aspergillus flavus NCIM 902 at 1000 ug/disk after 72 hrs by disk diffusion method; conditions: NCIM 902, 72 h, read-out: DIZ
How it was run: (§3)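 Disc diffusion on Sabouraud's dextrose agar. 100 µl of fungal suspension at 10⁶ CFU/ml is spread on the plate. Discs carry test compounds at two loadings in DMSO; DMSO alone is the negative control. Clotrimazole disc is the positive reference. Plates are incubated at 27 °C for 72 h, and the zone of inhibition diameter is measured.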

Rhodotorula mucilaginosa [11] = assay: Antimicrobial activity against Rhodotorula rubra NCIM 3174 at 500 ug/disk after 72 hrs by disk diffusion method; conditions: NCIM 3174, 72 h, read-out: DIZ
How it was run: (§4)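 Fungal disc diffusion. 100 µl of suspension at 10⁶ CFU/ml was spread on Sabouraud's dextrose agar. Discs carrying test compound in DMSO were applied, with a DMSO-only disc as negative control. Plates were incubated at 27 °C for 72 h, and the zone of inhibition diameter was measured.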

Rhodotorula mucilaginosa [12] = assay: Antimicrobial activity against Rhodotorula rubra NCIM 3174 at 1000 ug/disk after 72 hrs by disk diffusion method; conditions: NCIM 3174, 72 h, read-out: DIZ; how it was run: as §4
Aspergillus fumigatus [13] = assay: Antimicrobial activity against Aspergillus fumigatus NCIM 902 at 500 ug/disk after 72 hrs by disk diffusion method; how it was run: as §3
Aspergillus fumigatus [14] = assay: Antimicrobial activity against Aspergillus fumigatus NCIM 902 at 1000 ug/disk after 72 hrs by disk diffusion method; conditions: NCIM 902, 72 h, read-out: DIZ; how it was run: as §3
Aspergillus parasiticus [15] = assay: Antimicrobial activity against Aspergillus parasiticus NCIM 904 at 500 ug/disk after 72 hrs by disk diffusion method; conditions: NCIM 904, 72 h, read-out: DIZ; how it was run: as §3
Penicillium chrysogenum [16] = assay: Antimicrobial activity against Penicillium chrysogenum NCIM 707 at 500 ug/disk after 72 hrs by disk diffusion method; how it was run: as §3
Penicillium chrysogenum [17] = assay: Antimicrobial activity against Penicillium chrysogenum NCIM 707 at 1000 ug/disk after 72 hrs by disk diffusion method; how it was run: as §3
Klebsiella aerogenes [18] = assay: Antimicrobial activity against Klebsiella aerogenes NCIM 2239 at 1000 ug/disk after 24 hrs by disk diffusion method; how it was run: as §1
Klebsiella aerogenes [19] = assay: Antimicrobial activity against Klebsiella aerogenes NCIM 2239 at 500 ug/disk after 24 hrs by disk diffusion method; how it was run: as §1
Pseudomonas aeruginosa = assay: Antimicrobial activity against Pseudomonas aeruginosa NCIM 2200 at 500 ug/disk after 24 hrs by disk diffusion method; how it was run: as §2
Aspergillus flavus [20] = assay: Antimicrobial activity against Aspergillus flavus NCIM 902 after 72 hrs by serial dilution method; conditions: NCIM 535, 72 h, in the assay text read “NCIM 535” for “NCIM 902”
How it was run: (§5)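 MIC by broth dilution in Sabouraud's dextrose broth, only for fungi sensitive in disc diffusion. Two-fold serial dilutions of compounds are made in 1 ml broth per tube, range 3.9 to 1000. Inoculated tubes are incubated at 27 °C for 72 h.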

Rhodotorula mucilaginosa [21] = assay: Antimicrobial activity against Rhodotorula rubra NCIM 3174 after 72 hrs by serial dilution method; conditions: NCIM 3174, 72 h
How it was run: (§6)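 MIC by broth dilution in Sabouraud's dextrose broth, run only on fungi found sensitive in the disc assay. Twofold serial dilutions were made in 1 ml broth per tube, covering 3.9 to 1000. Inoculated tubes were incubated at 27 °C for 72 h.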

Aspergillus parasiticus [22] = assay: Antimicrobial activity against Aspergillus parasiticus NCIM 904 after 72 hrs by serial dilution method; conditions: NCIM 904, 72 h; how it was run: as §5
Trichoderma viride [23] = assay: Antimicrobial activity against Trichoderma viride NCIM 1195 after 72 hrs by serial dilution method; conditions: NCIM 1195, 72 h; how it was run: as §6
Trichoderma viride [24] = assay: Antimicrobial activity against Trichoderma viride NCIM 1195 at 500 ug/disk after 72 hrs by disk diffusion method; conditions: NCIM 1195, 72 h, read-out: DIZ; how it was run: as §4
Trichoderma viride [25] = assay: Antimicrobial activity against Trichoderma viride NCIM 1195 at 1000 ug/disk after 72 hrs by disk diffusion method; conditions: NCIM 1195, 72 h, read-out: DIZ; how it was run: as §4
Escherichia coli [26] = assay: Antimicrobial activity against Escherichia coli NCIM 2065 after 24 hrs by serial dilution method; conditions: NCIM 2065, 24 h
How it was run: (§7)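 Broth dilution MIC in nutrient broth, run only for organisms found sensitive in disc diffusion. Compounds are two-fold serially diluted in 1 ml sterile broth per tube, spanning 3.9 to 1000. Inoculated tubes are incubated at 37 °C for 24 h.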

Bacillus subtilis [27] = assay: Antimicrobial activity against Bacillus subtilis NCIM 2063 after 24 hrs by serial dilution method; conditions: NCIM 2063, 24 h; how it was run: as §7
Aliivibrio fischeri [28] = assay: Antimicrobial activity against Vibrio fischeri NCIM 2154 after 24 hrs by serial dilution method; conditions: NCIM 2154, 24 h

Row | MIC (Aspergillus flavus [20]) [µg/mL] | MIC (Rhodotorula mucilaginosa [21]) [µg/mL] | MIC (Aspergillus parasiticus [22]) [µg/mL] | SMILES | zone of inhibition at 1000 µg/disc (Escherichia coli [1]) [mm] | zone of inhibition at 500 µg/disc (Bacillus subtilis [3]) [mm] | zone of inhibition at 1000 µg/disc (Bacillus subtilis [4]) [mm] | diameter of the inhibition zone (DIZ) (Salmonella typhimurium) | diameter of the inhibition zone (DIZ) (Staphylococcus) | diameter of the inhibition zone (DIZ) (Proteus vulgaris [8]) | diameter of the inhibition zone (DIZ) (Proteus vulgaris [9]) | zone of inhibition at 1000 µg/disc (Aspergillus flavus [10]) [mm] | zone of inhibition at 500 µg/disc (Rhodotorula mucilaginosa [11]) [mm] | zone of inhibition at 1000 µg/disc (Rhodotorula mucilaginosa [12]) [mm] | diameter of the inhibition zone (DIZ) (Aspergillus fumigatus [13]) | zone of inhibition at 1000 µg/disc (Aspergillus fumigatus [14]) [mm] | zone of inhibition at 500 µg/disc (Aspergillus parasiticus [15]) [mm] | diameter of the inhibition zone (DIZ) (Penicillium chrysogenum [16]) | diameter of the inhibition zone (DIZ) (Klebsiella aerogenes [18]) | diameter of the inhibition zone (DIZ) (Klebsiella aerogenes [19]) | diameter of the inhibition zone (DIZ) (Pseudomonas aeruginosa) | further results
1 | 62.5 (≈ 174 µM) | 3.9 (≈ 10.8 µM) | 62.5 (≈ 174 µM) | O=C1CCCC2=C1C(c1ccccc1Cl)c1ccc3ccccc3c1N2 (stereo not drawn) | 8 | 7 | 10 | inactive | inactive | inactive | inactive | 9 | 13 | 16 | inactive | 9 | 8 | inactive | inactive | inactive | inactive | diameter of the inhibition zone (DIZ) (Escherichia coli [2]): inactive; diameter of the inhibition zone (DIZ) (Bacillus cereus): inactive; zone of inhibition at 500 µg/disc (Aliivibrio fischeri [5]; NCIM 2154, 24 h, read-out: DIZ): 7 mm; zone of inhibition at 500 µg/disc ([6]; NCIM 2252, 24 h, read-out: DIZ): 7 mm; zone of inhibition at 1000 µg/disc ([7]; NCIM 2252, 24 h, read-out: DIZ): 8 mm; diameter of the inhibition zone (DIZ) (Penicillium chrysogenum [17]): inactive; MIC (Trichoderma viride [23]): 62.5 µg/mL (≈ 174 µM); zone of inhibition at 500 µg/disc (Trichoderma viride [24]): 9 mm; zone of inhibition at 1000 µg/disc (Trichoderma viride [25]): 10 mm; MIC (Escherichia coli [26]): 125 µg/mL (≈ 347 µM); MIC (Bacillus subtilis [27]): 62.5 µg/mL (≈ 174 µM); MIC (Aliivibrio fischeri [28]): 125 µg/mL (≈ 347 µM)
2 | 31.2 (≈ 91.4 µM) | 15.6 (≈ 45.7 µM) | 62.5 (≈ 183 µM) | O=C1CCCC2=C1C(c1ccccc1O)c1ccc3ccccc3c1N2 (stereo not drawn) | 9 | 8 | 10 | inactive | inactive | inactive | inactive | 11 | 11 | 13 | inactive | 12 | 9 | inactive | inactive | inactive | inactive | zone of inhibition at 500 µg/disc (Escherichia coli [2]; NCIM 2065, 24 h, read-out: DIZ): 8 mm; zone of inhibition at 1000 µg/disc (Bacillus cereus; NCIM 2155, 24 h, read-out: DIZ): 8 mm; diameter of the inhibition zone (DIZ) (Aliivibrio fischeri [5]): inactive; diameter of the inhibition zone (DIZ) [6]: inactive; diameter of the inhibition zone (DIZ) [7]: inactive; zone of inhibition at 1000 µg/disc (Penicillium chrysogenum [17]; NCIM 707, 72 h, read-out: DIZ): 9 mm; MIC (Trichoderma viride [23]): 62.5 µg/mL (≈ 183 µM); zone of inhibition at 500 µg/disc (Trichoderma viride [24]): 9 mm; zone of inhibition at 1000 µg/disc (Trichoderma viride [25]): 10 mm; MIC (Escherichia coli [26]): 125 µg/mL (≈ 366 µM); MIC (Bacillus subtilis [27]): 62.5 µg/mL (≈ 183 µM)
